Experimental data: article PMC8861878 (The Journal of pharmacy and pharmacology, 2020)
Where “and” joins values, the source holds several entries; their conditions need not be identical. Identical values can stand only once.

What was measured:
[1] = test system: expressed CYP enzymes; assay: Reaction phenotyping with expressed CYP enzymes; assay type: in vitro ADME, human; conditions: isobavachin at 10 μM (Figure S4A)
[2] = biological target: T1, UGT1A1 (Homo sapiens, UniProt P22309); assay: Inhibition of UGT1A1; assay type: in vitro ADME
T1 sequence (P22309 26-533): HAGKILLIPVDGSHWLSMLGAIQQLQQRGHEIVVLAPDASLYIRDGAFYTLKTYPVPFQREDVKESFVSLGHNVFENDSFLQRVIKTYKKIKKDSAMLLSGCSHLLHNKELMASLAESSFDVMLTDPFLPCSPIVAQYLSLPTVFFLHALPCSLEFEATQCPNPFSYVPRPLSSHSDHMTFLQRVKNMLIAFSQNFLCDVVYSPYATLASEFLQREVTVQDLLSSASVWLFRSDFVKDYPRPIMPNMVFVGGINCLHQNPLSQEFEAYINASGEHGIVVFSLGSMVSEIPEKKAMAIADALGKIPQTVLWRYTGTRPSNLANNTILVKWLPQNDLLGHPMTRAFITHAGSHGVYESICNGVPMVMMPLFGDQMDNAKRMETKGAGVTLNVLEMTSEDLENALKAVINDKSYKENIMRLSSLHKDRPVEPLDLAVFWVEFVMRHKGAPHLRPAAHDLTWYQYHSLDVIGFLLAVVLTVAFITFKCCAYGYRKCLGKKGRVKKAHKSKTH

[3] = biological target: CYP2C19 (Homo sapiens, UniProt P33261); assay: Inhibition of CYP2C19; assay type: in vitro ADME
[4] = Mono-oxidation of isobavachin by pooled HLM, enzyme kinetics; assay type: in vitro ADME, human
[5] = intragastric administration of Psoraleae Fructus extracts (1.2 g/kg); cited from earlier work
[6] = biological target: T2, CYP2C8 (Homo sapiens, UniProt P10632); assay: Inhibition of CYP2C8; assay type: in vitro ADME; conditions: isobavachin 1, 10, 100 μM; substrate paclitaxel (60 μM)
T2 sequence (P10632 1-490): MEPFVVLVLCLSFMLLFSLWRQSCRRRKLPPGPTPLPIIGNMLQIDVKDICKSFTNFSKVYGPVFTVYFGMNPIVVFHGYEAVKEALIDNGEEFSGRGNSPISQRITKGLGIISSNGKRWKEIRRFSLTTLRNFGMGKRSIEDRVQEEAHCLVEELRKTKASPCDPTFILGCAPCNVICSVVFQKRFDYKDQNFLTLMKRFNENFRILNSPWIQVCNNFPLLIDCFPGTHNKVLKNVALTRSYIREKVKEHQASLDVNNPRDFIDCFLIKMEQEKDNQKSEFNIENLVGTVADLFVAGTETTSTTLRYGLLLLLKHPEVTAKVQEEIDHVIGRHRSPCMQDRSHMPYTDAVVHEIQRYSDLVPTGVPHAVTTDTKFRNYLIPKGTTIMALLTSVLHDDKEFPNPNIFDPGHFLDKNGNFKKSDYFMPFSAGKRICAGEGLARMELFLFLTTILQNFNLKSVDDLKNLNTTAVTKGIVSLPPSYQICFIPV
How it was run: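 Recombinant human CYPs (CYP1A2 and 3A4 at 0.05 mg/ml; CYP2C8 and 2E1 at 0.1 mg/ml) with probe substrate in Tris-HCl 50 mM pH 7.4, MgCl2 5 mM and NADPH 1 mM at 37 °C for 60 min. Run without (control) or with test compound at 1, 10 or 100 μM. Acetonitrile stop; metabolite by UHPLC-TQD-MS; activity versus control, triplicate.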

[7] = biological target: T1, UGT1A1; assay: Glucuronidation of isobavachin by recombinant UGT1A1, enzyme kinetics; assay type: in vitro ADME; conditions: formation of G1, substrate inhibition model
[8] = biological target: T3, CYP2B6 (Homo sapiens, UniProt P20813); assay: Inhibition of CYP2B6; assay type: in vitro ADME
T3 sequence (P20813 1-491): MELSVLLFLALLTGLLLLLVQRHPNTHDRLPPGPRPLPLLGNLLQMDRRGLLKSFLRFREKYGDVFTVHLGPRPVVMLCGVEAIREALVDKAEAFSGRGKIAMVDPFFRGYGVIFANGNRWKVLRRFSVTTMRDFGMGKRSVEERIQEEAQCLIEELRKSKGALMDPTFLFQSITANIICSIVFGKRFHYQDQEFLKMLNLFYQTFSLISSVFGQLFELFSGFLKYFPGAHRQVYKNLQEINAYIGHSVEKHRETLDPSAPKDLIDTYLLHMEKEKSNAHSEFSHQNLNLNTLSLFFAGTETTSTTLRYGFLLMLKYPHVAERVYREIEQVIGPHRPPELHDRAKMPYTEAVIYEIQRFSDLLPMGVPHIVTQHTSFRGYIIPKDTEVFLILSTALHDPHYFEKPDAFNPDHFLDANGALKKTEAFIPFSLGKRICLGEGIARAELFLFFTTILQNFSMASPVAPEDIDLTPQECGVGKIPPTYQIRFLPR

[9] = based on the smallest AIC and SC values

Sequence of CYP2C19 (P33261 whole entry): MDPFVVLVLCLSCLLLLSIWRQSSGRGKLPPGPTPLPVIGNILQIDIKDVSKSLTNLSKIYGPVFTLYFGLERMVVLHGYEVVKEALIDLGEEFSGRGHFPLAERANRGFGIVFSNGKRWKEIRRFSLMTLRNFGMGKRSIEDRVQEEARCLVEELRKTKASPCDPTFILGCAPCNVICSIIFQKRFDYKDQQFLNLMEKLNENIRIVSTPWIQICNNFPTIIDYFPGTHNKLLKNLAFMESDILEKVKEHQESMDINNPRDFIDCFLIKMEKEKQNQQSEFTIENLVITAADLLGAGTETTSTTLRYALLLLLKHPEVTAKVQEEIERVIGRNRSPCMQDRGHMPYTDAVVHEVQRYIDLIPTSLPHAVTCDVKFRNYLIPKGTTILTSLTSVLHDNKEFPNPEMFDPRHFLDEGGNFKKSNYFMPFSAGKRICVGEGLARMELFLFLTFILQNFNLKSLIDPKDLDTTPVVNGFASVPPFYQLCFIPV

## CC(C)=CCc1c(O)ccc2c1O[C@H](c1ccc(O)cc1)CC2=O [isobavachin]
[1]
  CYP isozymes participating in oxidation: CYP1A1, 1A2, 1B1, 2C8, 2C9, 2C19 and 2D6 all participated in the oxidation
[2]
  IC50: 1530 ± 390 nM
[2]; 10 μM isobavachin
  residual activities: 4.58 % of the negative control
[2]; Ki, substrate estradiol, competitive model (selected, smallest AIC and SC)
  Ki: 3050 ± 410 nM
[2]; [9]
  Inhibition type: competitive inhibition
[2]; substrate estradiol, mixed-type model
  α: 8.01 ± 2.56
[3]
  IC50: 270 ± 70 nM
[3]; 10 μM isobavachin
  residual activities: 0 % of the negative control
[3]; substrate mephenytoin, competitive model (selected, smallest AIC and SC)
  Ki: 1550 nM
[3]; substrate mephenytoin, mixed-type model (not selected)
  Ki: 1550 ± 530 nM
[3]; substrate mephenytoin, non-competitive model (not selected)
  Ki: 3340 ± 490 nM
[3]; [9]
  Inhibition type: competitive inhibition
[3]; substrate mephenytoin, mixed-type model
  α: >>1
[4]; formation of M1, substrate inhibition model
  CLint (CLmax): 59.81 μl/min per mg and 59.81 ± 21.18 μl/min per mg
[4]; formation of M2, Michaelis–Menten model
  CLint (CLmax): 5.53 ± 0.93 μl/min per mg
[5]
  exposure: about 13.2 nM
[6]
  inhibitory effects: negligible or weak
[7]; substrate inhibition constant
  Ki: 40820 ± 9700 nM
[7]
  Vmax: 7735.0 ± 1186.0 pmol/min per mg
[8]
  IC50: 5000 ± 480 nM
[8]; 10 μM isobavachin
  residual activities: 30.86 % of the negative control
[8]; substrate bupropion, competitive model (not selected)
  Ki: 350 ± 110 nM
[8]; substrate bupropion, mixed-type model (not selected)
  Ki: 1460 ± 620 nM
[8]; substrate bupropion, non-competitive model (selected, smallest AIC and SC)
  Ki: 1930 ± 180 nM
[8]; [9]
  Inhibition type: non-competitive inhibition mode
[8]; substrate bupropion, mixed-type model
  α: 1.49 ± 0.92
